According to ChEMBL document CHEMBL5303300, “EUbOPEN Chemogenomics Library - Multiplex” (2023):
“And” between values parts separate entries of the source, which are not always exact repeats. Equal values may be shown once.

Experiments:
Fibroblast = assay: Multiplex assay against human fibroblast; assay type: toxicity, cell-based; conditions: number of replicates 2
Summary of the method: (§1)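 On a CQ1 microscope at 37°C and 5% CO2, live cells were imaged after compound addition. They had been stained at seeding with Hoechst33342, BioTracker Green Microtubule Cytoskeleton Dye, MitoTracker Red and Annexin V Alexa Fluor 680. CellPathfinder machine-learning gating assigned cells to Hoechst high-intensity objects or normal cells, normal cells to healthy, pyknosed or fragmented nuclei, and pyknosed cells to mitotic or apoptotic. Tubulin, mitochondrial-mass and membrane-permeability phenotypes are per cents of healthy-nucleus cells.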

HEK-293T = assay: Multiplex assay against HEK293T; assay type: toxicity, cell-based; conditions: human, number of replicates 2; summary of the method: as §1
[1] = 12 h, 1 µM, compound concentration 1 uM
[2] = 12 h, 10 µM, compound concentration 10 uM
[3] = 24 h, 1 µM, compound concentration 1 uM
[4] = 24 h, 10 µM, compound concentration 10 uM
[5] = 48 h, 1 µM, compound concentration 1 uM
[6] = 48 h, 10 µM, compound concentration 10 uM

CN1CCN(C(=O)Cc2ccc(N/C(=C3\C(=O)Nc4cc(Cl)ccc43)c3ccccc3)cc2)CC1
Population Apoptotic (%) (Fibroblast; [1]): 43% and 30%
Population Fragmented Nuclei (%) (Fibroblast; [1]): 9% and 8%
Population Healthy Nuclei (%) (Fibroblast; [1]): 69%
Population Hoechst High Intensity Objects (%) (Fibroblast; [1]): 0%
Population Membrane Permeable-Phenotype (%) (Fibroblast; [1]): 5% and 7%
Population Mitochondria Different-Phenotype (%) (Fibroblast; [1]): 0% and 1%
Population Mitotic Cells (%) (Fibroblast; [1]): 56% and 69%
Population Normal (%) (Fibroblast; [1]): 100%
Population Pyknosed Nuclei (%) (Fibroblast; [1]): 20% and 21%
Population Tubulin-Different-Phenotype (%) (Fibroblast; [1]): 8% and 15%
Total Cell Count (Fibroblast; [1]): 178 and 179
Population Apoptotic (%) (Fibroblast; [2]): 51% and 36%
Population Fragmented Nuclei (%) (Fibroblast; [2]): 12% and 11%
Population Healthy Nuclei (%) (Fibroblast; [2]): 74% and 67%
Population Hoechst High Intensity Objects (%) (Fibroblast; [2]): 0%
Population Membrane Permeable-Phenotype (%) (Fibroblast; [2]): 7% and 5%
Population Mitochondria Different-Phenotype (%) (Fibroblast; [2]): 2%
Population Mitotic Cells (%) (Fibroblast; [2]): 48% and 63%
Population Normal (%) (Fibroblast; [2]): 100%
Population Pyknosed Nuclei (%) (Fibroblast; [2]): 12% and 21%
Population Tubulin-Different-Phenotype (%) (Fibroblast; [2]): 34% and 26%
Total Cell Count (Fibroblast; [2]): 240 and 203
Population Apoptotic (%) (Fibroblast; [3]): 43% and 52%
Population Fragmented Nuclei (%) (Fibroblast; [3]): 7% and 12%
Population Healthy Nuclei (%) (Fibroblast; [3]): 72% and 68%
Population Hoechst High Intensity Objects (%) (Fibroblast; [3]): 0%
Population Membrane Permeable-Phenotype (%) (Fibroblast; [3]): 5%
Population Mitochondria Different-Phenotype (%) (Fibroblast; [3]): 0% and 2%
Population Mitotic Cells (%) (Fibroblast; [3]): 56% and 47%
Population Normal (%) (Fibroblast; [3]): 100%
Population Pyknosed Nuclei (%) (Fibroblast; [3]): 20% and 19%
Population Tubulin-Different-Phenotype (%) (Fibroblast; [3]): 12% and 10%
Total Cell Count (Fibroblast; [3]): 193 and 174
Population Apoptotic (%) (Fibroblast; [4]): 51% and 56%
Population Fragmented Nuclei (%) (Fibroblast; [4]): 12% and 17%
Population Healthy Nuclei (%) (Fibroblast; [4]): 74% and 67%
Population Hoechst High Intensity Objects (%) (Fibroblast; [4]): 0%
Population Membrane Permeable-Phenotype (%) (Fibroblast; [4]): 2%
Population Mitochondria Different-Phenotype (%) (Fibroblast; [4]): 5% and 8%
Population Mitotic Cells (%) (Fibroblast; [4]): 48% and 43%
Population Normal (%) (Fibroblast; [4]): 100% and 99%
Population Pyknosed Nuclei (%) (Fibroblast; [4]): 12% and 14%
Population Tubulin-Different-Phenotype (%) (Fibroblast; [4]): 35% and 28%
Total Cell Count (Fibroblast; [4]): 232 and 216
Population Apoptotic (%) (Fibroblast; [5]): 64% and 72%
Population Fragmented Nuclei (%) (Fibroblast; [5]): 12% and 16%
Population Healthy Nuclei (%) (Fibroblast; [5]): 75% and 68%
Population Hoechst High Intensity Objects (%) (Fibroblast; [5]): 0%
Population Membrane Permeable-Phenotype (%) (Fibroblast; [5]): 5% and 3%
Population Mitochondria Different-Phenotype (%) (Fibroblast; [5]): 0%
Population Mitotic Cells (%) (Fibroblast; [5]): 36% and 27%
Population Normal (%) (Fibroblast; [5]): 100%
Population Pyknosed Nuclei (%) (Fibroblast; [5]): 12% and 15%
Population Tubulin-Different-Phenotype (%) (Fibroblast; [5]): 9% and 5%
Total Cell Count (Fibroblast; [5]): 200 and 186
Population Apoptotic (%) (Fibroblast; [6]): 65% and 75%
Population Fragmented Nuclei (%) (Fibroblast; [6]): 11% and 17%
Population Healthy Nuclei (%) (Fibroblast; [6]): 76% and 65%
Population Hoechst High Intensity Objects (%) (Fibroblast; [6]): 0%
Population Membrane Permeable-Phenotype (%) (Fibroblast; [6]): 3% and 1%
Population Mitochondria Different-Phenotype (%) (Fibroblast; [6]): 4% and 5%
Population Mitotic Cells (%) (Fibroblast; [6]): 34% and 25%
Population Normal (%) (Fibroblast; [6]): 100%
Population Pyknosed Nuclei (%) (Fibroblast; [6]): 12% and 16%
Population Tubulin-Different-Phenotype (%) (Fibroblast; [6]): 37% and 25%
Total Cell Count (Fibroblast; [6]): 213 and 212
Population Apoptotic (%) (HEK-293T; [1]): 28% and 39%
Population Fragmented Nuclei (%) (HEK-293T; [1]): 2% and 3%
Population Healthy Nuclei (%) (HEK-293T; [1]): 86% and 84%
Population Hoechst High Intensity Objects (%) (HEK-293T; [1]): 5%
Population Membrane Permeable-Phenotype (%) (HEK-293T; [1]): 2% and 4%
Population Mitochondria Different-Phenotype (%) (HEK-293T; [1]): 10% and 16%
Population Mitotic Cells (%) (HEK-293T; [1]): 71% and 60%
Population Normal (%) (HEK-293T; [1]): 94%
Population Pyknosed Nuclei (%) (HEK-293T; [1]): 11% and 12%
Population Tubulin-Different-Phenotype (%) (HEK-293T; [1]): 45% and 47%
Total Cell Count (HEK-293T; [1]): 870 and 527
Population Apoptotic (%) (HEK-293T; [2]): 40% and 34%
Population Fragmented Nuclei (%) (HEK-293T; [2]): 1%
Population Healthy Nuclei (%) (HEK-293T; [2]): 86% and 81%
Population Hoechst High Intensity Objects (%) (HEK-293T; [2]): 3% and 5%
Population Membrane Permeable-Phenotype (%) (HEK-293T; [2]): 4% and 6%
Population Mitochondria Different-Phenotype (%) (HEK-293T; [2]): 22% and 18%
Population Mitotic Cells (%) (HEK-293T; [2]): 60% and 65%
Population Normal (%) (HEK-293T; [2]): 96% and 94%
Population Pyknosed Nuclei (%) (HEK-293T; [2]): 11% and 16%
Population Tubulin-Different-Phenotype (%) (HEK-293T; [2]): 67% and 69%
Total Cell Count (HEK-293T; [2]): 702 and 579
Population Apoptotic (%) (HEK-293T; [3]): 29% and 31%
Population Fragmented Nuclei (%) (HEK-293T; [3]): 4%
Population Healthy Nuclei (%) (HEK-293T; [3]): 87%
Population Hoechst High Intensity Objects (%) (HEK-293T; [3]): 9% and 5%
